Biological target: Palmitoyl-protein thioesterase ABHD10, mitochondrial (Mus musculus) (UniProt Q6PE15)
Assay: endogenous mouse ABHD10 activity inhibitors – cell-based, competitive gel ABPP, fluorescence, PME-1 inhibitor project, late-stage follow-up (AID 588806)
Conditions: BW5147 mouse T cells, in situ FP-Rh gel ABPP, 4 h, stronger effect = higher value
How it was run: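 Test system: in situ endogenous ABHD10, murine T cells derived from BW5147. Schedule: compound exposure 4 h/37 °C, probe labelling 30 min/25 °C. Doses: three test concentrations per compound, 0.25, 0.1 and 0.05 µM. Control set: high DMSO only, low blank-gel background. Signal: SDS-PAGE separation with in-gel fluorescence scanning of probe-labelled bands.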

Sequence of Palmitoyl-protein thioesterase ABHD10, mitochondrial (Mus musculus) (Q6PE15 whole entry, looked up): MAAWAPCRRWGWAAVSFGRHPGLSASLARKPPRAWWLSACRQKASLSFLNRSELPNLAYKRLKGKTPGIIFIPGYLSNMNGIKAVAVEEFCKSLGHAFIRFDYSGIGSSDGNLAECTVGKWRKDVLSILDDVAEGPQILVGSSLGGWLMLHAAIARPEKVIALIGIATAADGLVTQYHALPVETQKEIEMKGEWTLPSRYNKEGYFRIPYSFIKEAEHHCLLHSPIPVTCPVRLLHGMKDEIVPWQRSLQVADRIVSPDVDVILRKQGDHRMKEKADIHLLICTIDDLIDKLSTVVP

CC[C@@]1(c2ccc(C)cc2)C(=O)N(C(=O)OC(C)C)N1C(=O)OC(C)C
inhibition (at 0.25 µM): 90%
inhibition (inhibition, at 0.05 µM): 75%
inhibition (inhibition, at 0.1 µM): 70%

CCCOC(=O)N1C(=O)[C@@](CC)(c2ccc(C)cc2)N1C(=O)OCCC
inhibition (at 0.25 µM): 90%
inhibition (inhibition, at 0.05 µM): 60%
inhibition (inhibition, at 0.1 µM): 80%

C=CCOC(=O)N1C(=O)[C@@](CC)(c2ccc(C)cc2)N1C(=O)OCC=C
inhibition (at 0.25 µM): 70%
inhibition (inhibition, at 0.05 µM): 40%
inhibition (inhibition, at 0.1 µM): 60%

— PubChem BioAssay AID588806 (The Scripps Research Institute Molecular Screening Center, 2011)
